The source made the active and inactive calls. The rule behind the calls is not given here.

One test addresses T1, Vitamin D3 receptor (Homo sapiens, UniProt P11473).
T1 sequence (P11473 whole entry): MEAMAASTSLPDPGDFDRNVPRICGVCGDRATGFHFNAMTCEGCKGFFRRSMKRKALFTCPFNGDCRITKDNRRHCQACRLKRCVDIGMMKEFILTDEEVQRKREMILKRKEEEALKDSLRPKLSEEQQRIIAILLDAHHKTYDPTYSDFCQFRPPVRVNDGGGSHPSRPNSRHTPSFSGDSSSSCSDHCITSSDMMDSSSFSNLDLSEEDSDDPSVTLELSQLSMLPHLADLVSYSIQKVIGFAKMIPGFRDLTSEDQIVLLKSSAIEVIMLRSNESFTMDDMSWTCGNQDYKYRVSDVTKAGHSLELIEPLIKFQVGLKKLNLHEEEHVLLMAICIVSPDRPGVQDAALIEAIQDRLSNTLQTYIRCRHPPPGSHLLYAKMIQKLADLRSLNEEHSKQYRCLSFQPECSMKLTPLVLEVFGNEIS
Description: Activation of human VDR expressed in HEK293 cells cotransfected CMX-GAL4-RXRalpha and 4-tk-LUC assessed as heterodimerization with RXRalpha by mammalian two-hybrid assay. The test is classed as cell-based.
Settings: not given
The method, boiled down:
(§1)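 HEK293 cells in DMEM with 5% FBS, per well: 50 ng TK-MH100(UAS)×4-LUC reporter, 10 ng pCMX-β-galactosidase, 15 ng pCMX-VP16-VDR, and 15 ng of a GAL4 fusion. The fusion was RXRα for heterodimerisation, SRC-1 for coactivator binding, N-CoR, or SMRT (NCoR2). Cells were treated across a concentration range. Luciferase was normalised to β-galactosidase.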
Take `C=C1[C@H](O)CC(=C/C=C2\CCC[C@]3(C)[C@@H]([C@H](C)CC#C[C@@H](O)CC45CC6CC(CC(C6)C4)C5)CC[C@@H]23)C[C@H]1O`: the EC50 turned out to be 0.8 nM.

A further test has as its target T1, Vitamin D3 receptor. Description: Displacement of [3H]-1,25(OH)2D3 from GST-fused human VDR-LBD expressed in Escherichia coli BL21.
Settings: not given
In a few lines:
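hVDR-LBD (aa 140–427) as a GST fusion from E. coli BL21 sonicated lysate, 1 μg in pH 7.5 Tris/KCl/DTT/CHAPS buffer with BSA. Ligand in EtOH was preincubated 30 min at RT. [26,27-methyl-³H]-1,25(OH)₂D₃ was then added for 20 h at 4 °C. Free ligand was removed with dextran-coated charcoal and centrifugation, and bound radioactivity counted. IC50 from at least two triplicate runs.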
A general note: Displacement assays read how much labelled ligand stays bound in the presence of the test substance.
In the case of `C=C1[C@H](O)CC(=C/C=C2\CCC[C@]3(C)[C@@H]([C@H](C)CC#C[C@@H](O)CC45CC6CC(CC(C6)C4)C5)CC[C@@H]23)C[C@H]1O`, the IC50 was 12 nM.

For another test, the system named is HaCaT. Nature of the test: Induction of cathelicidine antimicrobial peptide mRNA expression in human HaCaT cells at 100 nM after 24 hrs by real-time PCR relative to 1-alpha,25-dihydroxyvitamin D3. It is filed as functional.
Settings: not given
The method, boiled down: (§2)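 Cells seeded at 1 × 10⁴ per well and treated 24 h later with ethanol vehicle or 100 nM ligand for 24 h. Total RNA taken by a chloroform method, reverse-transcribed, and target mRNA quantified by SYBR Green real-time PCR, normalized to ACTIN mRNA. Culture media: HEK293 in DMEM 5% FBS; SW480 and HaCaT in DMEM 10% FBS; MG63 in MEM 10% FBS; THP-1 and U937 in RPMI1640 10% FBS; all at 37 °C, 5% CO₂.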
`C=C1[C@H](O)CC(=C/C=C2\CCC[C@]3(C)[C@@H]([C@H](C)CC#C[C@@H](O)CC45CC6CC(CC(C6)C4)C5)CC[C@@H]23)C[C@H]1O` returned an Activity of 15%.

The target of the next test is T1, Vitamin D3 receptor. Description: Activation of human VDR expressed in HEK293 cells cotransfected CMX-GAL4-NCoR2 and 4-tk-LUC assessed as inhibition of NCoR2 binding to VDR by mammalian two-hybrid assay. It is filed as cell-based.
Settings: not given
The method, boiled down:
as §1
In the case of `C=C1[C@H](O)CC(=C/C=C2\CCC[C@]3(C)[C@@H]([C@H](C)CC#C[C@@H](O)CC45CC6CC(CC(C6)C4)C5)CC[C@@H]23)C[C@H]1O`, the EC50 is 2.8 nM.

Another test relates to THP-1. Nature of the test: Induction of cathelicidine antimicrobial peptide mRNA expression in human THP1 cells at 100 nM after 24 hrs by real-time PCR relative to 1-alpha,25-dihydroxyvitamin D3. The test is classed as functional.
Settings: not given
In a few lines: as §2
Background: In qPCR the cycle at which signal appears reflects the starting amount.
In turn, `C=C1[C@H](O)CC(=C/C=C2\CCC[C@]3(C)[C@@H]([C@H](C)CC#C[C@@H](O)CC45CC6CC(CC(C6)C4)C5)CC[C@@H]23)C[C@H]1O` yielded an Activity of 55%.

The subject of another test is U-937. Description: Induction of cathelicidine antimicrobial peptide mRNA expression in human U937 cells at 100 nM after 24 hrs by real-time PCR relative to 1-alpha,25-dihydroxyvitamin D3.
Settings: not given
The test is classed as functional. The method, boiled down: as §2
For the molecule `C=C1[C@H](O)CC(=C/C=C2\CCC[C@]3(C)[C@@H]([C@H](C)CC#C[C@@H](O)CC45CC6CC(CC(C6)C4)C5)CC[C@@H]23)C[C@H]1O`, the Activity worked out at 65%.

The target of another test is T1, Vitamin D3 receptor. Description: Activation of human VDR expressed in HEK293 cells cotransfected CMX-GAL4-SRC1 and 4-tk-LUC assessed as SRC1 interaction with AF2 surface of VDR by mammalian two-hybrid assay. It is filed as cell-based.
Settings: not given
In a few lines: as §1
`C=C1[C@H](O)CC(=C/C=C2\CCC[C@]3(C)[C@@H]([C@H](C)CC#C[C@@H](O)CC45CC6CC(CC(C6)C4)C5)CC[C@@H]23)C[C@H]1O`: the EC50 was 13.5 nM.

In a further test the test system is SW480. Description: Induction of TRPV6 mRNA expression in human SW480 cells at 100 nM after 24 hrs by real-time PCR relative to 1-alpha,25-dihydroxyvitamin D3.
Settings: not given
It is filed as functional. The method, boiled down:
as §2
As to `C=C1[C@H](O)CC(=C/C=C2\CCC[C@]3(C)[C@@H]([C@H](C)CC#C[C@@H](O)CC45CC6CC(CC(C6)C4)C5)CC[C@@H]23)C[C@H]1O`, the Activity came to 35%.

Another test addresses T2, Vitamin D3 receptor (Homo sapiens) (UniProt P11473).
T2 sequence (whole entry): T1 sequence (P11473 whole entry)
Conditions: HEK293, 10 to 1000 nM.
For `C=C1[C@H](O)CC(=C/C=C2\CCC[C@]3(C)[C@@H]([C@H](C)CC#C[C@@H](O)CC45CC6CC(CC(C6)C4)C5)CC[C@@H]23)C[C@H]1O`, the inhibition result is “Active”.

The target of another test is T1, Vitamin D3 receptor. Description: Activation of human VDR expressed in HEK293 cells cotransfected CMX-GAL4-N-CoR and 4-tk-LUC assessed as inhibition of N-CoR binding to VDR by mammalian two-hybrid assay. The test is classed as cell-based.
Settings: not given
In a few lines:
as §1
Take `C=C1[C@H](O)CC(=C/C=C2\CCC[C@]3(C)[C@@H]([C@H](C)CC#C[C@@H](O)CC45CC6CC(CC(C6)C4)C5)CC[C@@H]23)C[C@H]1O`: the EC50 came to 1.8 nM.

The subject of another test is U-937. Nature of the test: Induction of cyp24A1 mRNA expression in human U937 cells at 100 nM after 24 hrs by real-time PCR relative to 1-alpha,25-dihydroxyvitamin D3. The test is classed as functional.
Settings: not given
In a few lines: as §2
For `C=C1[C@H](O)CC(=C/C=C2\CCC[C@]3(C)[C@@H]([C@H](C)CC#C[C@@H](O)CC45CC6CC(CC(C6)C4)C5)CC[C@@H]23)C[C@H]1O`, the Activity was 50%.

The test system of a further test is HEK293. Nature of the test: Induction of cyp24A1 mRNA expression in HEK293 cells at 100 nM after 24 hrs by real-time PCR relative to 1-alpha,25-dihydroxyvitamin D3. The test is classed as functional, Homo sapiens.
Settings: not given
The method, boiled down:
as §2
`C=C1[C@H](O)CC(=C/C=C2\CCC[C@]3(C)[C@@H]([C@H](C)CC#C[C@@H](O)CC45CC6CC(CC(C6)C4)C5)CC[C@@H]23)C[C@H]1O` displayed an Activity of 30%.

In the next test the test system is U-937. Description: Induction of cathelicidine antimicrobial peptide mRNA in human U937 cells at 100 nM after 24 hrs by real-time PCR relative to skin cells. It is filed as functional.
Settings: not given
In a few lines:
(§3)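 THP-1 and U937 cells were grown in RPMI1640 with 10% FBS and penicillin/streptomycin at 37 °C under 5% CO₂, and plated at 1 × 10⁴ cells/well. After 24 h, cells got an ethanol control, 100 nM 1,25(OH)₂D₃ or 100 nM analogue for 24 h. RNA was extracted by a chloroform method and reverse-transcribed. CAMP was measured by SYBR Green real-time PCR, normalized to ACTIN mRNA and compared with 1,25(OH)₂D₃.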
Take `C=C1[C@H](O)CC(=C/C=C2\CCC[C@]3(C)[C@@H]([C@H](C)CC#C[C@@H](O)CC45CC6CC(CC(C6)C4)C5)CC[C@@H]23)C[C@H]1O`: the “fold change (FC)” value was 3.5.

The subject of a further test is THP-1. Nature of the test: Induction of cathelicidine antimicrobial peptide mRNA expression in human THP1 cells at 100 nM after 24 hrs by real-time PCR relative to skin cells.
Settings: not given
It is filed as functional. In a few lines:
as §3
Consider `C=C1[C@H](O)CC(=C/C=C2\CCC[C@]3(C)[C@@H]([C@H](C)CC#C[C@@H](O)CC45CC6CC(CC(C6)C4)C5)CC[C@@H]23)C[C@H]1O`, for which the “fold change (FC)” value is 3.5.

Another test deals with THP-1. Description: Induction of cyp24A1 mRNA expression in human THP1 cells at 100 nM after 24 hrs by real-time PCR relative to 1-alpha,25-dihydroxyvitamin D3. It is filed as functional.
Settings: not given
The method, boiled down: as §2
Molecule `C=C1[C@H](O)CC(=C/C=C2\CCC[C@]3(C)[C@@H]([C@H](C)CC#C[C@@H](O)CC45CC6CC(CC(C6)C4)C5)CC[C@@H]23)C[C@H]1O` yielded an Activity of 10%.

Another test deals with SW480. Nature of the test: Induction of cyp24A1 mRNA expression in human SW480 cells at 100 nM after 24 hrs by real-time PCR relative to 1-alpha,25-dihydroxyvitamin D3. The test is classed as functional.
Settings: not given
In a few lines:
as §2
`C=C1[C@H](O)CC(=C/C=C2\CCC[C@]3(C)[C@@H]([C@H](C)CC#C[C@@H](O)CC45CC6CC(CC(C6)C4)C5)CC[C@@H]23)C[C@H]1O` came in with an Activity of 10%.

A further test deals with T1, Vitamin D3 receptor. Nature of the test: Transactivation of human VDR expressed in HEK293 cells cotransfected with mouse VDRE, Tk-Sppx3-LUC reporter plasmid measured after 24 hrs by luciferase reporter assay. The test is classed as cell-based.
Settings: not given
The method, boiled down:
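HEK293 cells in DMEM with 5% FBS, calcium phosphate-transfected per well with 50 ng TK-Spp×3-LUC (mouse osteopontin VDRE), 10 ng pCMX-β-galactosidase, 15 ng pCMX-VDR and 15 ng pCMX-RXRα. Compounds were tested across a concentration range and cells harvested after 16–24 h. Luciferase was normalised to β-galactosidase. EC50 and efficacy relative to 1,25(OH)₂D₃.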
As to `C=C1[C@H](O)CC(=C/C=C2\CCC[C@]3(C)[C@@H]([C@H](C)CC#C[C@@H](O)CC45CC6CC(CC(C6)C4)C5)CC[C@@H]23)C[C@H]1O`, the midpoint of the response, the EC50, lay at 1.1 nM.

The subject of the next test is HaCaT. Description: Induction of cyp24A1 mRNA expression in human HaCaT cells at 100 nM after 24 hrs by real-time PCR relative to 1-alpha,25-dihydroxyvitamin D3.
Settings: not given
The test is classed as functional. In a few lines:
as §2
Molecule `C=C1[C@H](O)CC(=C/C=C2\CCC[C@]3(C)[C@@H]([C@H](C)CC#C[C@@H](O)CC45CC6CC(CC(C6)C4)C5)CC[C@@H]23)C[C@H]1O` yielded an Activity of 10%.

The test system of another test is MG-63. Nature of the test: Induction of cyp24A1 mRNA expression in human MG63 cells at 100 nM after 24 hrs by real-time PCR relative to 1-alpha,25-dihydroxyvitamin D3. The test is classed as functional.
Settings: not given
The method, boiled down: as §2
Molecule `C=C1[C@H](O)CC(=C/C=C2\CCC[C@]3(C)[C@@H]([C@H](C)CC#C[C@@H](O)CC45CC6CC(CC(C6)C4)C5)CC[C@@H]23)C[C@H]1O` showed an Activity of 50%.

Broadly, the EC50 is the concentration that produces a half-maximal response. One may read the IC50 as the concentration that gives 50% inhibition. Low values mean inhibition by little substance, high ones a need for much substance.

These data come from ChEMBL document CHEMBL3259615, “Combination of triple bond and adamantane ring on the vitamin D side chain produced partial agonists for vitamin D receptor” (J Med Chem, 2014).
